Source: ChEMBL document CHEMBL1140929, “Synthesis and evaluation of 18F-labeled 2-phenylbenzothiazoles as positron emission tomography imaging agents for amyloid plaques in Alzheimer's disease” (J Med Chem, 2009)
Each block holds one compound with its values, some of them ahead of it.

How the values were obtained:
[1] = Biodistribution in NMRI mouse cerebrum assessed per gram of tissue at 3.7 MBq/mL, iv after 2 mins by gamma counting; assay type: ADME, organism-based; conditions: in vivo
How it was run: (§1)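 Male NMRI mice (30-40 g) anaesthetised with 0.1 mL ip Hypnorm (fentanyl citrate 63 µg/mL, fluanisone 2 mg/mL). Each received 0.1 mL of HPLC-purified 18F tracer, diluted in 0.9% NaCl to 3.7 MBq/mL (ethanol ≤10%, THF ≤0.02%), via tail vein. Killed by decapitation at 2 or 60 min; blood and organs weighed and γ-counted. Background-corrected, expressed as %ID or %ID/g.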

Heart [2] = assay: Biodistribution in NMRI mouse heart assessed per gram of tissue at 3.7 MBq/mL, iv after 2 mins by gamma counting; assay type: ADME, organism-based; conditions: in vivo; how it was run: as §1
Heart [3] = assay: Biodistribution in NMRI mouse heart at 3.7 MBq/mL, iv after 60 mins by gamma counting; assay type: ADME, organism-based; conditions: in vivo, 1 h; how it was run: as §1
Kidney [4] = assay: Biodistribution in NMRI mouse kidney at 3.7 MBq/mL, iv after 60 mins by gamma counting; assay type: ADME, organism-based; conditions: in vivo, 1 h; how it was run: as §1
Kidney [5] = assay: Biodistribution in NMRI mouse kidney assessed per gram of tissue at 3.7 MBq/mL, iv after 2 mins by gamma counting; assay type: ADME, organism-based; conditions: in vivo; how it was run: as §1
Liver [6] = assay: Biodistribution in NMRI mouse liver at 3.7 MBq/mL, iv after 60 mins by gamma counting; assay type: ADME, organism-based; conditions: in vivo, 1 h; how it was run: as §1
Lung [7] = assay: Biodistribution in NMRI mouse lung assessed per gram of tissue at 3.7 MBq/mL, iv after 2 mins by gamma counting; assay type: ADME, organism-based; conditions: in vivo; how it was run: as §1
Liver [8] = assay: Biodistribution in NMRI mouse liver assessed per gram of tissue at 3.7 MBq/mL, iv after 60 mins by gamma counting; assay type: ADME, organism-based; conditions: in vivo, 1 h; how it was run: as §1
[9] = Biodistribution in NMRI mouse spleen/pancreas at 3.7 MBq/mL, iv after 2 mins by gamma counting; assay type: ADME, organism-based; conditions: in vivo; how it was run: as §1
Liver [10] = assay: Biodistribution in NMRI mouse liver at 3.7 MBq/mL, iv after 2 mins by gamma counting; assay type: ADME, organism-based; conditions: in vivo; how it was run: as §1
Lung [11] = assay: Biodistribution in NMRI mouse lung at 3.7 MBq/mL, iv after 2 mins by gamma counting; assay type: ADME, organism-based; conditions: in vivo
Cerebellum [12] = assay: Biodistribution in NMRI mouse cerebellum assessed per gram of tissue at 3.7 MBq/mL, iv after 60 mins by gamma counting; assay type: ADME, organism-based; conditions: in vivo, 1 h; how it was run: as §1
Blood [13] = assay: Biodistribution in NMRI mouse blood assessed per gram of tissue at 3.7 MBq/mL, iv after 2 mins by gamma counting; assay type: ADME, organism-based; conditions: in vivo; how it was run: as §1
[14] = Biodistribution in NMRI mouse spleen/pancreas assessed per gram of tissue at 3.7 MBq/mL, iv after 60 mins by gamma counting; assay type: ADME, organism-based; conditions: in vivo, 1 h; how it was run: as §1
Cerebellum [15] = assay: Biodistribution in NMRI mouse cerebellum at 3.7 MBq/mL, iv after 60 mins by gamma counting; assay type: ADME, organism-based; conditions: in vivo, 1 h; how it was run: as §1
[16] = Biodistribution in NMRI mouse urine at 3.7 MBq/mL, iv after 60 mins by gamma counting; assay type: ADME, organism-based; conditions: in vivo, 1 h; how it was run: as §1
Heart [17] = assay: Biodistribution in NMRI mouse heart at 3.7 MBq/mL, iv after 2 mins by gamma counting; assay type: ADME, organism-based; conditions: in vivo; how it was run: as §1
Heart [18] = assay: Biodistribution in NMRI mouse heart assessed per gram of tissue at 3.7 MBq/mL, iv after 60 mins by gamma counting; assay type: ADME, organism-based; conditions: in vivo, 1 h; how it was run: as §1
Blood [19] = assay: Biodistribution in NMRI mouse blood at 3.7 MBq/mL, iv after 2 mins by gamma counting; assay type: ADME, organism-based; conditions: in vivo; how it was run: as §1
Blood [20] = assay: Biodistribution in NMRI mouse blood at 3.7 MBq/mL, iv after 60 mins by gamma counting; assay type: ADME, organism-based; conditions: in vivo, 1 h; how it was run: as §1
Cerebellum [21] = assay: Biodistribution in NMRI mouse cerebellum at 3.7 MBq/mL, iv after 2 mins by gamma counting; assay type: ADME, organism-based; conditions: in vivo; how it was run: as §1
Lung [22] = assay: Biodistribution in NMRI mouse lung assessed per gram of tissue at 3.7 MBq/mL, iv after 60 mins by gamma counting; assay type: ADME, organism-based; conditions: in vivo, 1 h; how it was run: as §1
Kidney [23] = assay: Biodistribution in NMRI mouse kidney assessed per gram of tissue at 3.7 MBq/mL, iv after 60 mins by gamma counting; assay type: ADME, organism-based; conditions: in vivo, 1 h; how it was run: as §1
Stomach [24] = assay: Biodistribution in NMRI mouse stomach at 3.7 MBq/mL, iv after 60 mins by gamma counting; assay type: ADME, organism-based; conditions: in vivo, 1 h; how it was run: as §1
[25] = Biodistribution in NMRI mouse spleen/pancreas at 3.7 MBq/mL, iv after 60 mins by gamma counting; assay type: ADME, organism-based; conditions: in vivo, 1 h; how it was run: as §1
[26] = Biodistribution in NMRI mouse cerebrum assessed per gram of tissue at 3.7 MBq/mL, iv after 60 mins by gamma counting; assay type: ADME, organism-based; conditions: in vivo, 1 h; how it was run: as §1
[27] = Biodistribution in NMRI mouse cerebrum at 3.7 MBq/mL, iv after 60 mins by gamma counting; assay type: ADME, organism-based; conditions: in vivo, 1 h; how it was run: as §1
[28] = Biodistribution in NMRI mouse cerebrum at 3.7 MBq/mL, iv after 2 mins by gamma counting; assay type: ADME, organism-based; conditions: in vivo; how it was run: as §1
Cerebellum [29] = assay: Biodistribution in NMRI mouse cerebellum assessed per gram of tissue at 3.7 MBq/mL, iv after 2 mins by gamma counting; assay type: ADME, organism-based; conditions: in vivo; how it was run: as §1
Stomach [30] = assay: Biodistribution in NMRI mouse stomach at 3.7 MBq/mL, iv after 2 mins by gamma counting; assay type: ADME, organism-based; conditions: in vivo; how it was run: as §1
Blood [31] = assay: Biodistribution in NMRI mouse blood assessed per gram of tissue at 3.7 MBq/mL, iv after 60 mins by gamma counting; assay type: ADME, organism-based; conditions: in vivo, 1 h; how it was run: as §1
Intestine [32] = assay: Biodistribution in NMRI mouse intestine at 3.7 MBq/mL, iv after 60 mins by gamma counting; assay type: ADME, organism-based; conditions: in vivo, 1 h; how it was run: as §1
[33] = Biodistribution in NMRI mouse urine at 3.7 MBq/mL, iv after 2 mins by gamma counting; assay type: ADME, organism-based; conditions: in vivo; how it was run: as §1
Lung [34] = assay: Biodistribution in NMRI mouse lung at 3.7 MBq/mL, iv after 60 mins by gamma counting; assay type: ADME, organism-based; conditions: in vivo, 1 h; how it was run: as §1
[35] = Biodistribution in NMRI mouse spleen/pancreas assessed per gram of tissue at 3.7 MBq/mL, iv after 2 mins by gamma counting; assay type: ADME, organism-based; conditions: in vivo; how it was run: as §1
Liver [36] = assay: Biodistribution in NMRI mouse liver assessed per gram of tissue at 3.7 MBq/mL, iv after 2 mins by gamma counting; assay type: ADME, organism-based; conditions: in vivo; how it was run: as §1
Intestine [37] = assay: Biodistribution in NMRI mouse intestine at 3.7 MBq/mL, iv after 2 mins by gamma counting; assay type: ADME, organism-based; conditions: in vivo; how it was run: as §1
[38] = target: Amyloid-beta precursor protein (Homo sapiens, UniProt P05067); assay: Displacement of [125I]IMPY from beta-amyloid plaques in Alzheimer's disease patient brain homogenate; assay type: tissue-based
Amyloid-beta precursor protein, sequence (P05067 whole entry): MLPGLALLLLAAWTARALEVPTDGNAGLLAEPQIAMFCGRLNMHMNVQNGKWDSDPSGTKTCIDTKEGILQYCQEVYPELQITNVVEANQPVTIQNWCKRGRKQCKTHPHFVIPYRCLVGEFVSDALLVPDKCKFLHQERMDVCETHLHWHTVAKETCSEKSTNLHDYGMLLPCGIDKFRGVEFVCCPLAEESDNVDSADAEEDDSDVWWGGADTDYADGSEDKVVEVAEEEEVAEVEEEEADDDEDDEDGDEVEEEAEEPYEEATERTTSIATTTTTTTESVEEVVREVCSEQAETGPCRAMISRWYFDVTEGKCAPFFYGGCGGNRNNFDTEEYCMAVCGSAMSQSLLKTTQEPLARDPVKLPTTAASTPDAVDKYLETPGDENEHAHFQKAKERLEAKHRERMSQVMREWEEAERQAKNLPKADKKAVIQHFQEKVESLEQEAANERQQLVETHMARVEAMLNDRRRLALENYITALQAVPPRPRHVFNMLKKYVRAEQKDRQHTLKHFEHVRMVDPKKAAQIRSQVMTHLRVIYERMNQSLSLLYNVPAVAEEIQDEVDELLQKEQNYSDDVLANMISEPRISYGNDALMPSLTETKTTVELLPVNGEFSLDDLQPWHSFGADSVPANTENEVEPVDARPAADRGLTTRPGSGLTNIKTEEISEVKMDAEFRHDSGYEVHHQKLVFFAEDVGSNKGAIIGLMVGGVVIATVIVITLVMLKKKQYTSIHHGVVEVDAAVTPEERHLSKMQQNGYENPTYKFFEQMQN

- Drug uptake [1]: 5.33 % ID/g
- Drug uptake (Heart [2]): 5.4 % ID/g
- Drug uptake (Heart [3]): 0.1 %ID
- Drug uptake (Kidney [4]): 2.3 %ID
- Drug uptake (Kidney [5]): 9.3 % ID/g
- Drug uptake (Liver [6]): 51.8 %ID
- Drug uptake (Lung [7]): 14.4 % ID/g
- Drug uptake (Liver [8]): 24.6 % ID/g
- Drug uptake [9]: 1.3 %ID
- Drug uptake (Liver [10]): 24.8 %ID
- Drug uptake (Lung [11]): 3.6 %ID
- Drug uptake (Cerebellum [12]): 0.39 % ID/g
- Drug uptake (Blood [13]): 2.2 % ID/g
- Drug uptake [14]: 0.4 % ID/g
- Drug uptake (Cerebellum [15]): 0.04 %ID
- Drug uptake [16]: 5.8 %ID
- Drug uptake (Heart [17]): 0.9 %ID
- Drug uptake (Heart [18]): 0.5 % ID/g
- Drug uptake (Blood [19]): 5.7 %ID
- Drug uptake (Blood [20]): 2.8 %ID
- Drug uptake (Cerebellum [21]): 0.42 %ID
- Drug uptake (Lung [22]): 1.3 % ID/g
- Drug uptake (Kidney [23]): 3.6 % ID/g
- Drug uptake (Stomach [24]): 1.1 %ID
- Drug uptake [25]: 0.1 %ID
- Drug uptake [26]: 0.27 % ID/g
- Drug uptake [27]: 0.07 %ID
- Drug uptake [28]: 1.62 %ID
- Drug uptake (Cerebellum [29]): 5.99 % ID/g
- Drug uptake (Stomach [30]): 1.3 %ID
- Drug uptake (Blood [31]): 1.1 % ID/g
- Drug uptake (Intestine [32]): 19.3 %ID
- Drug uptake [33]: 0.2 %ID
- Drug uptake (Lung [34]): 0.3 %ID
- Drug uptake [35]: 4 % ID/g
- Drug uptake (Liver [36]): 12 % ID/g
- Drug uptake (Intestine [37]): 8.9 %ID
Structure (SMILES): Cc1ccc2nc(-c3ccc([18F])cc3)sc2c1

- Ki [38]: 2.2 nM
Structure (SMILES): COc1ccc2nc(-c3ccc(F)cc3)sc2c1

- Ki [38]: 22.5 nM
Structure (SMILES): Oc1ccc2nc(-c3ccc(F)cc3)sc2c1

- Ki [38]: 776 nM
Structure (SMILES): Oc1cc(O)c2sc(-c3ccc(F)cc3)nc2c1
